Assay results: article PMC8314423 (Journal of medicinal chemistry, 2018)
pEC50: −log10 of the molar value.

Columns and labels:
[1] = test system: RAS-GTP levels in HeLa cells; assay: RAS-GTP levels in HeLa cells; assay type: cell-based; details: 10 min treatment; for change in RAS-GTP levels: up to 30 μM
In short: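 HeLa (WT KRAS) cells exposed to test compound for 10 min at concentrations up to 30 μM. RAS-GTP levels were measured together with the accompanying pERK1/2 T202/Y204 levels. EGF (50 ng/mL, 5 min) served as the positive control for pathway stimulation. Data are representative of two independent experiments.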

[2] = biological target: SOS1-mediated nucleotide exchange on RAS (Homo sapiens, UniProt Q07889); assay: SOS1-mediated nucleotide exchange assay; assay type: biochemical
SOS1-mediated nucleotide exchange on RAS, sequence (Q07889 564-1049 limits assumed): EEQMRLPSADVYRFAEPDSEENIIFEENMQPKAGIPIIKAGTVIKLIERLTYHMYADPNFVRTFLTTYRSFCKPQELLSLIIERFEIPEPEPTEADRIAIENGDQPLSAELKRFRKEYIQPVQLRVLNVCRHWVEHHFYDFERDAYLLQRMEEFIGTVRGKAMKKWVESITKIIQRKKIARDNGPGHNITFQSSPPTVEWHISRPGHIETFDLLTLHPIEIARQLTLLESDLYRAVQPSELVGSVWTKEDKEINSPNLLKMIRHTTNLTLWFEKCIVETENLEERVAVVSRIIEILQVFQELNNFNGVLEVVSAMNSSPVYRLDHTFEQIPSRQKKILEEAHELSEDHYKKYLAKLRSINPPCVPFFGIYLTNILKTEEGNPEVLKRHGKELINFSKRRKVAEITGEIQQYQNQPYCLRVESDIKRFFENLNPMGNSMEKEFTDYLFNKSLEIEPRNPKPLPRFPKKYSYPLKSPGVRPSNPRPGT
SOS1-mediated nucleotide exchange on RAS, sequence (P01112 1-166 partner limits assumed): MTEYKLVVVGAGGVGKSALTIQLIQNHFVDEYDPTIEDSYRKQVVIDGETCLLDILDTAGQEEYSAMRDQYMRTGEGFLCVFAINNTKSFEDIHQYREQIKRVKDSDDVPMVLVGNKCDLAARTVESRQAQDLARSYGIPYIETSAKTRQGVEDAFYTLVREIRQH

Row | SMILES | change in RAS-GTP levels [1] | further results
1 | Cc1cc(Cn2c(N3CC4(CNC4)C3)nc3c(N4CCN(C)CC4)cc(Cl)cc32)cc(C)c1F [Compound 64, 6-Chloro-1-(4-fluoro-3,5-dimethylbenzyl)-4-(4-methylpiperazin-1-yl)-2-(2,6-diazaspiro[3.3]heptan-2-yl)-1H-benzo[d]imidazole] | substantial increases in RAS-GTP levels at 10–30 μM | lowest concentration inducing small increases in RAS-GTP [1]: 0.3 µM
2 | Cc1cc(Cn2c(N3CC4(CNC4)C3)nc3c(-c4cncnc4C)cc(Cl)cc32)cc(C)c1F [Compound 60, 6-Chloro-1-(4-fluoro-3,5-dimethylbenzyl)-4-(4-methylpyrimidin-5-yl)-2-(2,6-diazaspiro[3.3]heptan-2-yl)-1H-benzo[d]imidazole] | only modest increases in RAS-GTP levels | 
3 | Cc1cc(Cn2c(N3CCNCC3)nc3c(-c4cncnc4C)cc(Cl)cc32)cc(C)c1F [Compound 55, 6-Chloro-1-(4-fluoro-3,5-dimethylbenzyl)-4-(4-methylpyrimidin-5-yl)-2-(piperazin-1-yl)-1H-benzo[d]imidazole] | only modest increases in RAS-GTP levels | 
4 | Cc1cc(Cn2c(N3CCNCC3)nc3ccc(Cl)cc32)cc(C)c1F [Compound 29, 6-Chloro-1-(4-fluoro-3,5-dimethylbenzyl)-2-(piperazin-1-yl)-1H-benzo[d]imidazole] |  | pEC50 [2]: > 6.00
5 | Cc1cc(Cn2c(N3CCNCC3)nc3c(N4CCN(C)CC4)cc(Cl)cc32)cc(C)c1F [Compound 42, 6-Chloro-1-(4-fluoro-3,5-dimethylbenzyl)-4-(4-methylpiperazin-1-yl)-2-(piperazin-1-yl)-1H-benzo[d]imidazole] | substantial increases in RAS-GTP levels at 10–30 μM | lowest concentration inducing small increases in RAS-GTP [1]: 0.3 µM
6 | Cc1ncncc1-c1cc(Cl)cc2c1nc(N1CC3(CNC3)C1)n2Cc1ccc(F)cc1 [Compound 61, 6-Chloro-1-(4-fluorobenzyl)-4-(4-methylpyrimidin-5-yl)-2-(2,6-diazaspiro[3.3]heptan-2-yl)-1H-benzo[d]imidazole] | only modest increases in RAS-GTP levels | 
7 | Cc1cc2ncn(Cc3ccc(F)c(Cl)c3)c2cc1C [Compound 4, 1-(3-Chloro-4-fluorobenzyl)-5,6-dimethyl-1H-benzo[d]imidazole] |  | nucleotide exchange activation ([2]; in words): negligible nucleotide exchange activation
